Screens from PubChem.
MT1-MMP act inh: blockers of MT1-MMP proenzyme processing, primary screen, HT1080 RFP-PRO-GFP cells, GFP/RFP fluorescence. 360,000 compounds, 0.061% hits. GFP/RFP ratio fluorescence, overnight; percent of plate control window, DMSO zero. Matrix metalloproteinase-14 (Homo sapiens), P50281. GFP/RFP ratio change, % at 20 µM;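 active means GFP/RFP ratio change of at least 30% with cell ATP level not reduced by more than half and red fluorescence within 50% of control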
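Read-out: GFP/RFP fluorescence ratio; Test system: RFP-PRO-GFP reporter HT1080 cells; Compound dosing: single-point 20 µM compound, 1% DMSO; Times: overnight compound exposure at 37 °C.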
SKN-1 inh: suppressors of acrylamide-induced Pgst-4::GFP reporter in worms, primary screen, SKN-1 inhibitor project, whole organism, uHTS, GFP/RFP fluorescence ratio, strain VP596; C. elegans VP596 Pgst-4::GFP/RFP ratio, 24 h; 360,000 compounds, 0.49% hits; AID 624304, 2012; inhibition, % at 21.8 µM;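 active means interference check ratio from 0.5 to 1.5 plus GFP to RFP signal ratio inhibition reaching or exceeding a fixed threshold, cut at about 30% in these data, passing the limit was not always enough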
PREPL inhibitor: PREPL enzyme inhibitors, primary screen, biochemical, fluorescence polarization; Prolyl endopeptidase-like (Homo sapiens), Q4J6C6; recombinant PREPL, fluorescence polarization activity-based probe; inhibition, % at 5.96 µM; 320,000 compounds, 0.68% hits; in the data active means inhibition above about 43%;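 further: 0% = enzyme with DMSO and 100% = wells lacking enzyme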
Target sequence (Q4J6C6 whole entry, looked up): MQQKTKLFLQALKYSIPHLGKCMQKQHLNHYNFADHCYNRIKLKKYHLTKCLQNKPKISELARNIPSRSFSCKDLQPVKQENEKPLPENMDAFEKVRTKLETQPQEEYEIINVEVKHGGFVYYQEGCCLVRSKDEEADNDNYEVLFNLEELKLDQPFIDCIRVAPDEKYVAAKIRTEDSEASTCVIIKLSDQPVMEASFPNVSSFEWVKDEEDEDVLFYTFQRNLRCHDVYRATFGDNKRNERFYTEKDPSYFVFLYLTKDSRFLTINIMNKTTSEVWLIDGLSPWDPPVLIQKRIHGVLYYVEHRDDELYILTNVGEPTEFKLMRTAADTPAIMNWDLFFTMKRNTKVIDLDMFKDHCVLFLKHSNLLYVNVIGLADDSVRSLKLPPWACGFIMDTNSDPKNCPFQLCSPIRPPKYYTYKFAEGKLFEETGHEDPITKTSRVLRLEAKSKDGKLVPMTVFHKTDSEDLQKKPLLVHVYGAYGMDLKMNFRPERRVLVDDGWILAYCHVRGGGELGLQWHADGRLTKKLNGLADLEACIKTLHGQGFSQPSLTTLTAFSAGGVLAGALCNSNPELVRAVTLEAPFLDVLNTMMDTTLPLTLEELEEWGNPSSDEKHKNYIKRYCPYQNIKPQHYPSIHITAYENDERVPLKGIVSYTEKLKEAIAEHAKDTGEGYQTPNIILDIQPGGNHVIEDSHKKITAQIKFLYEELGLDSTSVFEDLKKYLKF
TbMetRS inhib: T. brucei MetRS inhibitors, primary screen, biochemical, luminescence; 360,000 compounds, 0.4% hits; purified T. brucei MetRS, ATP depletion, Kinase-Glo luminescence; inhibition, % at 11.9 µM; AID 624268, 2012; methionyl-tRNA synthetase (Trypanosoma brucei brucei);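 active means inhibition above a per-plate cutoff of the control wells' mean inhibition plus 3 SD, cut at about 5.5% in these data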;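 further: 0% = DMSO wells median and 100% = median of wells with control inhibitor compound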
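Dosing: 11.9 µM compound single dose, 0.9% DMSO; Assay system: purified T. brucei MetRS enzyme; Measured by: Kinase-Glo luciferase luminescence reporting remaining unconsumed ATP; Schedule: 15 min plus 2 h at 25 °C.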
hiPSC survival: enhancers of single-cell hiPSC survival, primary screen, ATPlite luminescence; 100% = ROCK inhibitor wells, 0% = DMSO; survival enhancement, % at 20 µM; 360,000 compounds, 0.044% hits; AID 602274, 2012; in the data active means survival enhancement above about 18%;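 further: cells exposed to compounds for 16 hours before the ATP read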
eLon inh: inhibitors of E. coli Lon protease, primary screen, biochemical, fluorescence polarization; P0A9M0; 360,000 compounds, 0.42% hits; purified E. coli Lon protease; inhibition, % at 7.94 µM; in the data active means inhibition above about 13%, passing the limit was not always enough;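 further: 0% = enzyme with probe and DMSO and 100% = no enzyme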
Tb MetRS conf: T. brucei MetRS inhibitors, confirmation, biochemical, luminescence; inhibition, % at 11.9 µM; shares compounds with TbMetRS inhib; T. brucei MetRS enzyme, luminescence (ATP depletion); AID 624412, 2012; 1,400 compounds, 93% hits; in the data active means inhibition above about 7%
Jurkat tox: Jurkat T cell cytotoxicity, cytotoxicity control for T. brucei MetRS inhibitor project, luminescence, high throughput | shares compounds with TbMetRS inhib | Jurkat cells viability, ATP luminescence | inhibition, % at 8.3 µM | 1,400 compounds, 12% hits | AID 624413, 2012; in the data active means inhibition above about 15%;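 further: 0% = vehicle and 100% = reference inhibitor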
TbMetRS FP orth: T. brucei MetRS inhibitors, orthogonal assay for T. brucei MetRS inhibitor project, biochemical, fluorescence polarization. shares compounds with TbMetRS inhib. purified T. brucei MetRS. 1,400 compounds, 44% hits. AID 651607, 2012. inhibition, % at 11.9 µM; in the data active means inhibition above about 17%;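 further: 0% = vehicle wells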
* marks the source's active call; other numbers are inactive results; . = no result given. Hits are enriched below; roughly 1.8% of the tested compounds scored in any of these assays.

SMILES	MT1-MMP act inh	SKN-1 inh	PREPL inhibitor	TbMetRS inhib	hiPSC survival	eLon inh	Tb MetRS conf	Jurkat tox	TbMetRS FP orth
COCC(=O)N(C)[C@H]1C[C@H]2c3[nH]c4ccccc4c3CCN2C(=O)[C@H]1[C@H](C)O	-0.7	24.1	.	1.4	-0.8	-2.3	.	.	.
CC1(C(=O)Nc2ccc3c(c2)OCCO3)CCN1C(=O)c1cccc(F)c1 (centres undefined)	-2.9	10.9	.	-0.1	3.2	11.1	.	.	.
O=C(OC(C(=O)c1c[nH]c2ccccc12)c1ccccc1)c1cnccn1 (centres undefined)	-0.1	-3.1	-9.2	14.6*	-0.3	-18.4	27.1*	-4.4	17.4*
COc1ccc(CN(C)CC(=O)Nc2ccc(Cl)cc2F)c(OC)c1	.	.	-8.3	.	.	.	.	.	.
COc1ccc(CN2CCN(Cc3c[nH]c4ccccc34)CC2CCO)c(F)c1 (centres undefined)	-2.4	6.7	7.8	21.6*	0.5	6.6	41.6*	2.6	13.7
Cc1ccc(CN2CCC(c3nc4ccc(Cl)cc4[nH]3)CC2)cc1	-18.9	7.9	4.3	8.2*	-1.3	-23.5	24.6*	12.5	8.0
c1ccc2c(c1)nc(N1CCOCC1)c1c3ccccc3[nH]c21	-4.1	13.0	5.1	11.8*	0.1	1.7	3.6	-3.5	5.2
COP(=O)(OC)C(Nc1cc(Cl)cc(Cl)c1)c1cccc(O)c1 (centres undefined)	-0.7	-0.3	5.2	5.7*	-1.1	-3.6	14.5*	-0.6	4.0
COc1cc(N(Cc2ccccc2)Cc2ccccc2)c2ncn(C(C)C)c2c1	-4.5	16.4	-2.0	-0.2	-0.4	3.0	.	.	.
O=C(C(=O)N1CCN(c2ccccc2)CC1)c1c[nH]c2ccccc12	3.3	0.2	-8.8	6.7*	2.1	-6.3	13.0*	4.3	3.0
O=C(CCc1nc2ccccc2c(=O)[nH]1)OCCOc1ccc(Cl)cc1	3.2	-5.7	-7.5	16.2*	-0.2	-4.5	30.1*	4.5	18.7*
O=C(COC(=O)/C=C/c1ccccc1)NCC1CCCO1 (centres undefined)	1.6	-4.7	-4.9	-0.8	0.7	-2.3	.	.	.
Cc1ccc(N2C(=O)CC(N(CCc3ccccc3)C(=S)Nc3ccc(N(C)C)cc3)C2=O)cc1 (centres undefined)	-5.7	20.1	8.8	73.9*	1.8	4.6	45.8*	10.3	28.5*
Cc1ccc(C(=O)C(OC(=O)c2cnccn2)c2ccccc2)cc1 (centres undefined)	1.5	-2.1	-7.7	0.4	0.3	1.6	.	.	.
CCOC(=O)N1CCN(c2ncnc3c2[nH]c2ccc(OC)cc23)CC1	.	-15.7	18.6	-1.3	-0.6	2.6	.	.	.
Cc1cc(N2C(=O)C(O)=C(C(=O)c3ccco3)C2c2ccc(Cl)cc2)no1 (centres undefined)	0.8	-0.7	-0.3	6.1*	-0.1	-11.9	3.8	6.0	-3.4
O=C(CCCN1C(=O)C(=Cc2ccc3c(c2)OCO3)SC1=S)Nc1ccc(C(=O)O)c(O)c1	-1.5	3.8	.	0.9	7.9	-16.0	.	.	.
COc1cccc(CN(C)C(=O)c2cc(-c3ccc(F)cc3)nc3ccccc23)c1	4.6	11.8	6.0	0.3	0.3	0.5	.	.	.
O=C(CSc1n[nH]c(-c2ccc(Br)cc2)n1)NC1CCCC1	-4.3	7.0	22.7	12.5*	-0.3	-14.3	41.4*	0.8	13.6
CCOCCCNC(=O)/C(C#N)=C/c1ccc(-c2ccc(S(=O)(=O)N3CCOCC3)cc2)o1	-7.3	-0.4	11.5	-0.1	1.5	-4.0	.	.	.
O=C(c1c[nH]c2ccccc12)C(Cl)c1ccccc1 (centres undefined)	-7.3	14.1	-2.3	24.7*	-0.4	-4.7	45.4*	45.4*	23.5*
CCC(=O)c1ccc(OCC(=O)Nc2ccc(N3CCOCC3)cc2N2CCOCC2)cc1	-0.5	4.1	6.0	-0.2	0.2	-0.8	.	.	.
CC(=O)N(\C=C/C=C/C=C1\Sc2ccccc2C1=O)c1ccccc1	-5.6	27.0	6.0	-0.6	-1.3	-28.4	.	.	.
O=C(CSCc1nc2ccccc2[nH]1)N1CCN(c2cccc(Cl)c2)CC1	-0.2	3.9	-8.3	13.2*	-2.7	-8.9	26.1*	3.3	11.0
Clc1ccc2nc(C3CCN(Cc4ccccc4)CC3)[nH]c2c1	-3.8	-1.6	5.0	11.0*	-0.1	-15.8	9.8*	4.0	4.1
SMILES	MT1-MMP act inh	SKN-1 inh	PREPL inhibitor	TbMetRS inhib	hiPSC survival	eLon inh	Tb MetRS conf	Jurkat tox	TbMetRS FP orth
CCC(CC)C(=O)NCc1ccc2c(c1)cc(C)n2C	24.6	39.6	6.4	-0.8	-2.3	10.2	.	.	.
CN(C(=O)CCS(=O)(=O)c1cc2c(cc1Cl)NC(=O)CO2)C1CCCCC1	-2.9	7.1	-5.2	0.3	-0.7	8.1	.	.	.
Cc1ccc(CNC(=O)CSc2c3c(nc4cc(Cl)ccc24)CCCC3)o1	-17.5	22.8	-0.3	-0.1	-2.2	-7.6	.	.	.
COC(=O)CN1CCN(C(=O)c2ccco2)CC1	-2.8	-10.5	11.8	-0.2	-0.4	-5.4	.	.	.
CC(=O)c1cc(CN2C(=O)CCC2=O)cs1	3.0	8.4	4.3	-0.1	0.4	-8.5	.	.	.
CCC(C)c1ccc(O)c(NC(=S)NC(=O)c2cccs2)c1 (centres undefined)	-34.9	16.8	.	-0.3	-2.0	16.6	.	.	.
O=C(Cc1cccs1)NCc1cc(Cl)cc(Cl)c1	-0.1	9.9	-24.3	56.2*	-0.1	3.4	73.5*	-2.2	43.9*
COc1ccc(CN(C(=S)Nc2ccccc2)C2CC(=O)N(c3ccc(F)cc3)C2=O)cc1 (centres undefined)	2.5	15.0	5.4	-0.6	7.7	-1.4	.	.	.
